# Screening data deposited in PubChem BioAssay by several laboratories.
# FXIa inh 1536: factor XIa (human) inhibition | P03951 | purified FXIa, Boc-Glu-Ala-Arg-AMC fluorogenic substrate | inhibition, % at 5 µM | 220,000 compounds, 0.14% hits | AID 798;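 active = inhibition of at least 40%; inactive = inhibition below 40%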;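 note: fluorescence of freed AMC excited at 355 nm; 0% = enzyme without compound and 100% = no enzyme blank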
# FXIIa inh: blocks human coagulation factor XIIa protease activity; P00748; purified FXIIa, Boc-QGR-AMC fluorogenic substrate, 2 h; inhibition, % at 5 µM; 220,000 compounds, 0.3% hits; AID 800; in the data active = inhibition above about 40%;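 note: 0% = enzyme with no compound and 100% = blank without enzyme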
# hK5 inh: blocks human kallikrein 5 protease activity. inhibition, % at 5 µM. recombinant hK5, fluorogenic AMC substrate cleavage. 210,000 compounds, 0.59% hits. Q9Y337. AID 873;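 active = inhibition of 40% or more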;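 note: 0% = enzyme controls without compound and 100% = no-enzyme blanks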
# Target sequence (Q9Y337 67-293 limits assumed): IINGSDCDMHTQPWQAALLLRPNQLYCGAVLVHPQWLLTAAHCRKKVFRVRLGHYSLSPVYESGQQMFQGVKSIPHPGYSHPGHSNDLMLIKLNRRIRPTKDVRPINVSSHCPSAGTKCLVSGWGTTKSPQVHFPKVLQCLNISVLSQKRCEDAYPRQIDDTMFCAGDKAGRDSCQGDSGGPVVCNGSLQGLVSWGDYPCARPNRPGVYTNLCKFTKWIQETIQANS
# Rce1 inhib: inhibitors of yeast Ras-converting enzyme; Q03530; yeast membranes, quenched prenylated peptide cleavage fluorescence; calls only; 290,000 compounds, 0.27% hits;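 active = fall in fluorescence gain of 50% or more versus controls, with final raw signal at or below 3038400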;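 note: plate controls were neutral control wells for no effect and wells lacking membranes for full effect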
# Fh CTSL1 inh: blocks F. hepatica cathepsin L1 in PFM18AAP counter-screen | recombinant F. hepatica cathepsin L1, Z-Leu-Arg-MCA fluorescence | inhibition, % at 5.96 µM | 300,000 compounds, 0.49% hits;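 active = inhibition above the mean of all tested compounds plus 3 SD, set per screening campaign, cut at about 17% in these data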;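 note: 0% = plate median of test compound wells and 100% = 1 µM Z-Phe-Ala-diazomethylketone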
# Thrombin inh: thrombin (human) inhibition; P00734; alpha-thrombin, Boc-VPR-AMC fluorogenic substrate cleavage; inhibition, % at 5 µM; 220,000 compounds, 0.26% hits; AID 1046;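 active = inhibition at or above 40%; inactive = inhibition below 40%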;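 note: 0% = enzyme with no compound and 100% = wells without enzyme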
#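 System: human alpha-thrombin protein; Compound dosing: one concentration per compound, 5 µM, with 0.2% DMSO; Timing: reaction at room temperature; Technique: AMC fluorescence, 355/460 nm; Controls: enzyme without compound as high, wells lacking enzyme as low.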
# An asterisk follows results filed as active; i = inactive; . = not tested or not shown. Rows were chosen to be rich in hits. Some 1.4% of all compounds tested hit in one or more screens of this group.
SMILES,FXIa inh 1536,FXIIa inh,hK5 inh,Rce1 inhib,Fh CTSL1 inh,Thrombin inh
CN1/C(=C\C=Nc2ccccc2)C(C)(C)c2ccccc21,-0.1,15.3,4.9,i,1.7,-1.4
O=C1NC(=O)C(Cc2cccs2)C(=O)N1,2.6,27.4,78.2*,i,0.1,2.3
COc1ccc(C(=O)CN2CCOCC2)cc1F,5.7,-7.4,6.6,i,-3.2,-2.1
CCCCN1C(=O)NC(=O)C2(Cc3c(nc4c(C)cccn4c3=O)N3CCc4ccccc4C32)C1=O (configuration not stated),-13.5,-13.9,-12.7,i,-1.0,-1.5
Cc1cc(N2CCCC2)ccc1C=C(C#N)C#N,31.3,36.2,48.3*,i,0.0,-9.3
Cc1ccc(/C=C2/C(=O)NC(=O)N(CC3CCCO3)C2=O)s1 (configuration not stated),-4.7,-1.8,-21.2,i,-2.3,-5.7
C=CCn1c(O)c(C=Nc2ccc(OC)cc2C)c(=O)[nH]c1=O,0.6,4.9,-19.8,i,6.2,-1.5
C=C(C)[C@H]1CN[C@H](C(=O)O)[C@H]1CC(=O)O,.,.,.,i,-2.5,.
CCc1c(C)nc(N)nc1N1N=C1SCC#N,31.5,58.3*,6.7,i,0.5,-0.2
Clc1ccc2c(N3CCNCC3)ccnc2c1,10.2,20.9,41.2*,i,-1.2,22.8
CN1C[C@@H]2C[C@@H](c3cccn3-c3ccccn3)N3CCC[C@@]23C1=O,1.9,11.0,.,i,7.1,-0.6
OC1(c2ccccc2F)CC2CCC(C1)N2CCN1CCOCC1 (configuration not stated),32.9,-162.2,55.2*,i,-2.1,22.6
Nc1nc(SCCC(F)=C(F)F)n[nH]1,-4.7,-7.5,-13.9,i,1.7,0.1
CN1CCN(c2ncnc(Cl)c2N)CC1,30.4,102.5*,33.0,.,.,1.1
Cc1nc2c(=O)n(C)c(=O)nc-2n(C)n1,-2.9,5.6,-8.3,i,112.3*,-4.7
CCCOC(=O)c1ccc(-[n+]2c(-c3ccccc3)cc(-c3ccccc3)cc2-c2ccccc2)cc1,.,.,.,i,-0.6,.
O=C1NC(=O)N(Cc2ccccc2Cl)C(=O)/C1=C/c1cccs1,29.3,39.2,49.9*,i,1.2,10.9
COc1ccc(Oc2cc(NC(=O)c3nn(C)cc3[N+](=O)[O-])cc([N+](=O)[O-])c2)cc1,-9.1,10.7,-11.2,i,20.2*,2.6
COC(=O)c1ccccc1-n1c(C)nc2ccccc2c1=O,3.5,16.7,81.8*,.,-1.5,28.4
CCCCN1C(=O)NC(=O)C2(Cc3c(nc4ccccn4c3=O)N3CCc4ccccc4C32)C1=O (configuration not stated),4.7,10.0,-0.9,i,-0.1,44.8*
O=C1NC(=S)N(C2CC2)C(=O)/C1=C/c1ccc2c(c1)CCN2CCCCl,14.8,42.7*,20.6,i,1.2,25.2
CNC(=O)Oc1cccc2ccccc12,17.9,27.6,42.5*,i,1.2,21.7
CCCNC1=C(C)C(=O)C2=C(C1=O)C(COC(N)=O)[C@]1(OC)C3NC3CN21 (some centres not stated),2.5,6.5,3.3,i,2.8,-2.5
CC1(C)C[C@H]2C=C(C=O)[C@]3(C=O)C[C@]3(C)[C@H]2C1,9.1,14.0,-3.7,i,17.2*,-2.7
Cc1ccccc1-n1c(C)nc2ccccc2c1=O,36.3,25.1,23.7,i,1.7,7.9
SMILES,FXIa inh 1536,FXIIa inh,hK5 inh,Rce1 inhib,Fh CTSL1 inh,Thrombin inh
C1=C(CCNCc2ccccc2)CCCC1,-6.4,9.2,-5.3,i,3.5,3.9
CCC(C)/C=C(C)/C=C/C1=CC2=C(Cl)C(=O)C(C)(OC(C)=O)C(=O)C2=CO1 (configuration not stated),4.3,10.6,3.0,i,20.6*,4.5
O=C1NC(=O)N(Cc2ccc(F)cc2)C(=O)/C1=C/c1cccs1,-5.8,1.1,-16.0,i,5.5,1.1
CN1C(=O)C(Cc2cccs2)C(=O)N(C)C1=O,3.5,15.5,-18.5,i,1.4,5.0
CN1/C(=C\C=C2C(=O)NC(=O)NC2=O)C(C)(C)c2ccccc21,0.9,8.2,3.5,i,20.1*,18.0
COC(=O)C1=C(c2cc3ccccc3o2)C[C@@H]2CC[C@H]1N2C(=O)NCc1ccccc1,.,.,.,i,-1.1,.
C[C@]12CCC3=C4CCC(=O)C=C4CC[C@H]3C1CC[C@@H]2O (some centres not stated),.,.,.,i,-10.4,.
